# Measured values of several laboratories.
# Effect on: cell growth or viability
SMILES,cell line,technique,concentration,time,quantity,value
COc1cccc2c1C(=O)c1c(O)c3c(c(O)c1C2=O)C[C@@](O)(C(=O)CO)C[C@@H]3O[C@H]1C[C@H](N)[C@H](O)[C@H](C)O1,MX1,,,96 h,IC50,22.5 nM
CO[C@H]1[C@H](O[C@H]([C@H]2O[C@@H](n3ccc(=O)[nH]c3=O)[C@H](O)[C@@H]2O)[C@H](NCCCNC(=O)[C@@H](NC(=O)[C@@H](NC(=O)N[C@H](C(=O)O)C(C)C)[C@@H]2CCN=C(N)N2)[C@@H](O)C(C)C)C(=O)O)O[C@H](CN)[C@H]1O,MDA-MB-453,WST-1,,,IC50,> 35000 nM
CCCCCCCCCCCCCCCCCCOc1cccc(CC(=O)OCC[N+](CC)(CC)CC)c1,NCI-H460,SRB,10 µM,,inhibition,33%
COc1cc([C@@H]2c3cc4c(cc3[C@@H](O[C@@H]3O[C@@H]5CO[C@@H](C)O[C@H]5[C@H](O)[C@H]3O)[C@H]3COC(=O)[C@H]23)OCO4)cc(OC)c1O,SNU-638,SRB,,72 h,IC50,590 nM
Cc1sc2c(c1C)C(c1ccc(Cl)cc1)=N[C@@H](CC(=O)NCCCCNC(=O)COc1cccc3c1C(=O)N(C1CCC(=O)NC1=O)C3=O)c1nnc(C)n1-2 (stereo partly shown),MDA-MB-453,CCK-8,,72 h,IC50,2720 nM
Nc1ccn([C@@H]2O[C@H](CO)[C@@H](O)C2(F)F)c(=O)n1,HCCC9810,CCK-8,,,IC50,2030 nM
Cc1cnc(CNC(=O)c2c(=O)c3ccc(N4CCCN(C)CC4)nc3n3c2sc2ccccc23)cn1,HK-1,MTS,,72 h,IC50,1000 nM
C[C@H](Nc1ccc2c(c1)OCCn1cc(N3C(=O)OC[C@H]3C(F)F)nc1-2)C(N)=O,MDA-MB-453,ATP luminescence,,5 days,EC50,45.7 nM
CO[C@H]1[C@H](O[C@H]([C@H]2O[C@@H](n3ccc(=O)[nH]c3=O)[C@H](O)[C@@H]2O)[C@H](NCCCNC(=O)[C@@H](NC(=O)[C@@H](NC(=O)N[C@H](C(=O)O)C(C)C)[C@@H]2CCN=C(N)N2)[C@@H](OC(=O)CCCCCCCCCCCCN(O)C(=N)N)C(C)C)C(=O)O)O[C@H](CN)[C@H]1O,MDA-MB-453,WST-1,,,IC50,880 nM
COC(=O)[C@H]1[C@@H](O)[C@@]2(O)c3c(OC)cc(O[C@@H]4O[C@@H]([C@H](O)CO)CO[C@H]4OC)cc3O[C@@]2(c2ccc(OC)cc2)[C@@H]1c1ccccc1,HK-1,MTS,,72 h,IC50,5 nM
Cc1nc(Nc2ncc(C(=O)Nc3c(C)cccc3Cl)s2)cc(N2CC[C@H](O)C2)n1,RS4-11,ATP luminescence,10 µM,72 h,inhibition,46%
CN1CCC(NC2CCc3[nH]c4c(C(N)=O)ccc(-c5ccccc5Cl)c4c3C2)CC1 (stereo not shown),MX1,,,96 h,IC50,19.5 nM
N/C(=N\O)c1ccc(-c2cc(CNc3cccc4cccnc34)on2)cc1,NCI-H460,MTS,,72 h,IC50,95100 nM
